# pIC50: −log10 of the molar value.
# Target: Cytochrome P450 3A4 (Homo sapiens, UniProt P08684)
# Experiment: Inhibition of CYP3A4 (unknown origin)
# Format: ADME
# Conditions: not given
# Cytochrome P450 3A4, sequence (P08684 whole entry): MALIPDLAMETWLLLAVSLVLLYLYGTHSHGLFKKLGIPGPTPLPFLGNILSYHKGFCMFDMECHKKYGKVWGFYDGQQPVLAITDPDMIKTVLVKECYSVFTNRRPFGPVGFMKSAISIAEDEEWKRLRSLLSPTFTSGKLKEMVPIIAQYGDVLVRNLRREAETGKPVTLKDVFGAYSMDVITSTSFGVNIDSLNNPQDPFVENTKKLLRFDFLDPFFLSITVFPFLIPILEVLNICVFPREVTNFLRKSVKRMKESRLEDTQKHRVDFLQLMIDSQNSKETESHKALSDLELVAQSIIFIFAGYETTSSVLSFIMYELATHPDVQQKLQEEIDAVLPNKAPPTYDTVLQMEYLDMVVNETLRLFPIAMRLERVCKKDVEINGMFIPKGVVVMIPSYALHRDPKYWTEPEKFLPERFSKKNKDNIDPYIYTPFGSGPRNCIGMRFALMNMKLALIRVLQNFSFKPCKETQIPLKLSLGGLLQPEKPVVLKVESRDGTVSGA
row,SMILES,pIC50
1,Cc1nccc2c3cnc(Nc4ccc(N5CCNCC5)cn4)nc3n(C3CCCC3)c12,< 5.00

# System: not listed separately
# Experiment: Clearance in iv dosed rat
# Format: ADME, organism-based
# Conditions: in vivo
# Procedure, shortened: (§1)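 Intravenous and oral (gavage, solution) PK in rat, dog and cynomolgus monkey. The rat vehicle for both routes was water/acetate/tween at pH 4, 96/3/1 (v/v/v). Dog and monkey iv doses used 40% PG aqueous solution at pH 2, and their oral doses used 20% captisol aqueous solution.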
row,SMILES,clearance
1,C[C@H]1CC[C@H](n2c3cnccc3c3cnc(Nc4ccc(N5CCC6(CC5)CCS(=O)(=O)C6)nn4)nc32)CC1,9 mL/min/kg
2,CS(=O)(=O)CC1CCN(c2ccc(Nc3ncc4c5ccncc5n([C@H]5CC[C@H](C)CC5)c4n3)nn2)CC1,3.33 mL/min/kg
3,C[C@H]1CC[C@H](n2c3cnccc3c3cnc(Nc4ccc(N5CCC6(CCC(=O)N6)CC5)cn4)nc32)CC1,21.7 mL/min/kg
4,C[C@H]1CC[C@H](n2c3cnccc3c3cnc(Nc4ccc(N5CCNCC5)nn4)nc32)CC1,5.83 mL/min/kg
5,COc1nc(Nc2ncc3c4ccncc4n([C@H]4CC[C@H](C)CC4)c3n2)ccc1N1CCC2(CCC(=O)N2)CC1,15.2 mL/min/kg

# System: not listed separately
# Experiment: Antiproliferative activity against Rb-negative human MDA-MB-436 cells assessed as incorporation of [3H]thymidine into DNA after 72 hrs by beta-plate counting analysis
# Format: functional
# Conditions: not given
row,SMILES,pIC50
1,C[C@H]1CC[C@H](n2c3cnccc3c3cnc(Nc4ccc(N5CCC6(CC5)CCS(=O)(=O)C6)nn4)nc32)CC1,5.00
2,CS(=O)(=O)CC1CCN(c2ccc(Nc3ncc4c5ccncc5n([C@H]5CC[C@H](C)CC5)c4n3)nn2)CC1,5.00
3,C[C@H]1CC[C@H](n2c3cnccc3c3cnc(Nc4ccc(N5CCC6(CCC(=O)N6)CC5)cn4)nc32)CC1,5.14
4,C[C@H]1CC[C@H](n2c3cnccc3c3cnc(Nc4ccc(N5CCNCC5)nn4)nc32)CC1,6.00
5,COc1nc(Nc2ncc3c4ccncc4n([C@H]4CC[C@H](C)CC4)c3n2)ccc1N1CCC2(CCC(=O)N2)CC1,5.12
6,Cc1nccc2c3cnc(Nc4ccc(N5CCNCC5)cn4)nc3n(C3CCCC3)c12,5.47

# System: MOLM-13
# Experiment: Antiproliferative activity against human MOLM13 cells harboring FLT3 ITD mutant assessed as incorporation of [3H]thymidine into DNA after 72 hrs by beta-plate counting analysis
# Format: functional, cell-based
# Conditions: not given
row,SMILES,pIC50
1,C[C@H]1CC[C@H](n2c3cnccc3c3cnc(Nc4ccc(N5CCC6(CC5)CCS(=O)(=O)C6)nn4)nc32)CC1,7.49
2,CS(=O)(=O)CC1CCN(c2ccc(Nc3ncc4c5ccncc5n([C@H]5CC[C@H](C)CC5)c4n3)nn2)CC1,7.52
3,C[C@H]1CC[C@H](n2c3cnccc3c3cnc(Nc4ccc(N5CCC6(CCC(=O)N6)CC5)cn4)nc32)CC1,7.68
4,C[C@H]1CC[C@H](n2c3cnccc3c3cnc(Nc4ccc(N5CCNCC5)nn4)nc32)CC1,7.89
5,COc1nc(Nc2ncc3c4ccncc4n([C@H]4CC[C@H](C)CC4)c3n2)ccc1N1CCC2(CCC(=O)N2)CC1,8.40
6,Cc1nccc2c3cnc(Nc4ccc(N5CCNCC5)cn4)nc3n(C3CCCC3)c12,8.30

# System: not listed separately
# Experiment: Drug uptake in CrTac:NCR-Foxn1nu (NCR) nude mouse at 150 mg/kg, po after 3 hrs
# Format: ADME, organism-based
# Parameters: dose 150 mg/kg, route oral
# Conditions: in vivo, read-out: Drug uptake
# Procedure, shortened: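 Total plasma drug concentration in mouse PK studies, taken 3 h after a 150 mg/kg oral dose.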
row,SMILES,concentration at 3 h
1,C[C@H]1CC[C@H](n2c3cnccc3c3cnc(Nc4ccc(N5CCC6(CC5)CCS(=O)(=O)C6)nn4)nc32)CC1,11.6 µM
2,C[C@H]1CC[C@H](n2c3cnccc3c3cnc(Nc4ccc(N5CCC6(CCC(=O)N6)CC5)cn4)nc32)CC1,14.7 µM

# System: COLO 205
# Experiment: Antiproliferative activity against Rb-positive human COLO205 cells assessed as incorporation of [14C]thymidine into DNA after 72 hrs by beta-plate counting analysis
# Conditions: not given
row,SMILES,pIC50
1,C[C@H]1CC[C@H](n2c3cnccc3c3cnc(Nc4ccc(N5CCC6(CC5)CCS(=O)(=O)C6)nn4)nc32)CC1,7.42
2,CS(=O)(=O)CC1CCN(c2ccc(Nc3ncc4c5ccncc5n([C@H]5CC[C@H](C)CC5)c4n3)nn2)CC1,7.72
3,C[C@H]1CC[C@H](n2c3cnccc3c3cnc(Nc4ccc(N5CCC6(CCC(=O)N6)CC5)cn4)nc32)CC1,7.51
4,C[C@H]1CC[C@H](n2c3cnccc3c3cnc(Nc4ccc(N5CCNCC5)nn4)nc32)CC1,7.66
5,COc1nc(Nc2ncc3c4ccncc4n([C@H]4CC[C@H](C)CC4)c3n2)ccc1N1CCC2(CCC(=O)N2)CC1,7.36
6,Cc1nccc2c3cnc(Nc4ccc(N5CCNCC5)cn4)nc3n(C3CCCC3)c12,6.55

# Target: Cyclin-dependent kinase 4/cyclin D1 (Homo sapiens, UniProt P11802)
# Sequence (P11802 whole entry): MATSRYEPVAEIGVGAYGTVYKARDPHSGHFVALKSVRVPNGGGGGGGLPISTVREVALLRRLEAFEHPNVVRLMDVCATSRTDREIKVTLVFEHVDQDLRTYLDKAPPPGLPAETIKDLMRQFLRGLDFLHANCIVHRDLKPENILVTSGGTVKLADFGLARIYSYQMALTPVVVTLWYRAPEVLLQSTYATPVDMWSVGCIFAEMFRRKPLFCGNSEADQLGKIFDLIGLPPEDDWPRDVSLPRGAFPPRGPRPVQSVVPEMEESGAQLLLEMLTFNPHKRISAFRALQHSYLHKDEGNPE
# Sequence (P24385 whole entry, further chain): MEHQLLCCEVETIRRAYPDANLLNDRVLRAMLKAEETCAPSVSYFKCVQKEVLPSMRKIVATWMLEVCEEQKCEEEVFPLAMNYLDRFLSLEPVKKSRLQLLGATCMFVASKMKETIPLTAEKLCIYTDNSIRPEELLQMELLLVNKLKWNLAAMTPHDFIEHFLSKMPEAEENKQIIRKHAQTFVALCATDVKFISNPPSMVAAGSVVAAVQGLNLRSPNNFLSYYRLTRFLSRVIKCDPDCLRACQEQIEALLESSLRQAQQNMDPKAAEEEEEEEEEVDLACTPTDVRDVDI
# Experiment: Inhibition of CDK4/cyclin D1 (unknown origin) using Rb as substrate after 60 mins by scintillation counting analysis in presence of [r-33P]ATP
# Format: protein-complex assay
# Conditions: not given
row,SMILES,pIC50
1,C[C@H]1CC[C@H](n2c3cnccc3c3cnc(Nc4ccc(N5CCC6(CC5)CCS(=O)(=O)C6)nn4)nc32)CC1,8.40
2,CS(=O)(=O)CC1CCN(c2ccc(Nc3ncc4c5ccncc5n([C@H]5CC[C@H](C)CC5)c4n3)nn2)CC1,8.05
3,C[C@H]1CC[C@H](n2c3cnccc3c3cnc(Nc4ccc(N5CCC6(CCC(=O)N6)CC5)cn4)nc32)CC1,8.52
4,C[C@H]1CC[C@H](n2c3cnccc3c3cnc(Nc4ccc(N5CCNCC5)nn4)nc32)CC1,8.70
5,COc1nc(Nc2ncc3c4ccncc4n([C@H]4CC[C@H](C)CC4)c3n2)ccc1N1CCC2(CCC(=O)N2)CC1,7.89
6,Cc1nccc2c3cnc(Nc4ccc(N5CCNCC5)cn4)nc3n(C3CCCC3)c12,7.70

# Target: CYP3A4 (Homo sapiens, UniProt P08684)
# Sequence (P08684 whole entry): as the sequence (P08684 whole entry) above
# Experiment: Inhibition of CYP3A4 (unknown origin) at 3 uM
# Format: ADME
# Conditions: not given
row,SMILES,inhibition at 3 µM
1,Cc1nccc2c3cnc(Nc4ccc(N5CCNCC5)cn4)nc3n(C3CCCC3)c12,< 10%

# System: not listed separately
# Experiment: Oral bioavailability in rat
# Format: ADME, organism-based
# Conditions: in vivo
# Procedure, shortened: as §1
row,SMILES,bioavailability
1,C[C@H]1CC[C@H](n2c3cnccc3c3cnc(Nc4ccc(N5CCC6(CC5)CCS(=O)(=O)C6)nn4)nc32)CC1,38%
2,CS(=O)(=O)CC1CCN(c2ccc(Nc3ncc4c5ccncc5n([C@H]5CC[C@H](C)CC5)c4n3)nn2)CC1,23%
3,C[C@H]1CC[C@H](n2c3cnccc3c3cnc(Nc4ccc(N5CCC6(CCC(=O)N6)CC5)cn4)nc32)CC1,48%
4,C[C@H]1CC[C@H](n2c3cnccc3c3cnc(Nc4ccc(N5CCNCC5)nn4)nc32)CC1,11%
5,COc1nc(Nc2ncc3c4ccncc4n([C@H]4CC[C@H](C)CC4)c3n2)ccc1N1CCC2(CCC(=O)N2)CC1,65%

# Target: T1, Receptor-type tyrosine-protein kinase FLT3 (Homo sapiens, UniProt P36888)
# T1 sequence (P36888 whole entry): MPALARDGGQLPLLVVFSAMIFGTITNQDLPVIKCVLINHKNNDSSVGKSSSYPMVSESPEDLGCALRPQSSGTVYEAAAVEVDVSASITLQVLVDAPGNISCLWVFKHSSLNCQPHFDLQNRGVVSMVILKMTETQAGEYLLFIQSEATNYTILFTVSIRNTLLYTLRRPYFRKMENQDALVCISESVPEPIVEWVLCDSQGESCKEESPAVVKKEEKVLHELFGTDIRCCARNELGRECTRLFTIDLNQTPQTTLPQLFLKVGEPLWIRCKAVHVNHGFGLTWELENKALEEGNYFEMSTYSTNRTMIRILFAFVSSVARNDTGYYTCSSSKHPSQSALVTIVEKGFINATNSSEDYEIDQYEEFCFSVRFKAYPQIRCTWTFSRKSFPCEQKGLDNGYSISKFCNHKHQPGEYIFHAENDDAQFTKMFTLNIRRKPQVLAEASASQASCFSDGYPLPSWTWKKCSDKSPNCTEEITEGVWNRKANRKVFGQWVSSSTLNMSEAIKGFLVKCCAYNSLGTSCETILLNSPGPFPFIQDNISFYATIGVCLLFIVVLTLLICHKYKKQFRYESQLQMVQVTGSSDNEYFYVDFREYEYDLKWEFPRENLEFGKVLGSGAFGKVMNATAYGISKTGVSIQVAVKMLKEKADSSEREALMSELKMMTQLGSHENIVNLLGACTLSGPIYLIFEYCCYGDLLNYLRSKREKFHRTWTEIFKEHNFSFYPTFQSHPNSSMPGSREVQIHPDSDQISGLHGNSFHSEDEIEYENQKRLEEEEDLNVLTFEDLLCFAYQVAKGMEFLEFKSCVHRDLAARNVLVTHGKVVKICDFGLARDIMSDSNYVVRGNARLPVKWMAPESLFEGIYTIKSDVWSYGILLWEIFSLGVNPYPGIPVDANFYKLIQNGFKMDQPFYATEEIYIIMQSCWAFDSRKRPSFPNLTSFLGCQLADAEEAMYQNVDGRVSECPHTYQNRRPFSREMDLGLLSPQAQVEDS
# Experiment: Inhibition of GST-fused human FLT3 cytoplasmic domain (amino acids 564 to 993) using Ulight-JAK1 as substrate after 1 hr by TR-FRET assay
# Conditions: not given
row,SMILES,pIC50
1,C[C@H]1CC[C@H](n2c3cnccc3c3cnc(Nc4ccc(N5CCC6(CC5)CCS(=O)(=O)C6)nn4)nc32)CC1,8.30
2,CS(=O)(=O)CC1CCN(c2ccc(Nc3ncc4c5ccncc5n([C@H]5CC[C@H](C)CC5)c4n3)nn2)CC1,8.10
3,C[C@H]1CC[C@H](n2c3cnccc3c3cnc(Nc4ccc(N5CCC6(CCC(=O)N6)CC5)cn4)nc32)CC1,8.52
4,C[C@H]1CC[C@H](n2c3cnccc3c3cnc(Nc4ccc(N5CCNCC5)nn4)nc32)CC1,8.22
5,COc1nc(Nc2ncc3c4ccncc4n([C@H]4CC[C@H](C)CC4)c3n2)ccc1N1CCC2(CCC(=O)N2)CC1,9.22
6,Cc1nccc2c3cnc(Nc4ccc(N5CCNCC5)cn4)nc3n(C3CCCC3)c12,7.66

# Target: Cyclin-dependent kinase 1/cyclin B1 (Homo sapiens, UniProt P06493)
# Sequence (P06493 whole entry): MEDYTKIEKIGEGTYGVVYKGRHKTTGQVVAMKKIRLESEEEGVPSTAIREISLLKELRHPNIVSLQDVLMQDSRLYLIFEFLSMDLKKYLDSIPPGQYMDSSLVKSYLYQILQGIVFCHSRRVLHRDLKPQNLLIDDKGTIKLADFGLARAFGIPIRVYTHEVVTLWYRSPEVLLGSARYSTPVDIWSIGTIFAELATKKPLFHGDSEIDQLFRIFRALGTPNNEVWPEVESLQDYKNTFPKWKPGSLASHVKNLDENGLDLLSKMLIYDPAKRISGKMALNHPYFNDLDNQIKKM
# Sequence (P14635 whole entry, further chain): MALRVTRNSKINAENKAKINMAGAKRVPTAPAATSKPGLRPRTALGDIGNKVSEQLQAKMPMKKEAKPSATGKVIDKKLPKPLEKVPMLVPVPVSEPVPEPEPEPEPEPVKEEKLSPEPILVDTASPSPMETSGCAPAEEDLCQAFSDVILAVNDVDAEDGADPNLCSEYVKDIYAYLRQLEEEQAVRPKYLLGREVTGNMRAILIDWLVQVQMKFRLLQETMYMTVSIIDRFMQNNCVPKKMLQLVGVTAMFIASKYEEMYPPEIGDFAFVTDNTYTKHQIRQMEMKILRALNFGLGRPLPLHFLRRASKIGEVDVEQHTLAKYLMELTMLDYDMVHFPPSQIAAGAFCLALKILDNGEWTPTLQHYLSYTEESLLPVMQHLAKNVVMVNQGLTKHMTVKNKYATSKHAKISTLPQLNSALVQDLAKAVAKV
# Experiment: Inhibition of CDK1/cyclin B (unknown origin) using histone H1 as substrate after 60 mins by scintillation counting analysis in presence of [r-33P]ATP
# Format: protein-complex assay
# Conditions: not given
row,SMILES,pIC50
1,C[C@H]1CC[C@H](n2c3cnccc3c3cnc(Nc4ccc(N5CCC6(CC5)CCS(=O)(=O)C6)nn4)nc32)CC1,5.79
2,CS(=O)(=O)CC1CCN(c2ccc(Nc3ncc4c5ccncc5n([C@H]5CC[C@H](C)CC5)c4n3)nn2)CC1,5.40
3,C[C@H]1CC[C@H](n2c3cnccc3c3cnc(Nc4ccc(N5CCC6(CCC(=O)N6)CC5)cn4)nc32)CC1,5.75
4,C[C@H]1CC[C@H](n2c3cnccc3c3cnc(Nc4ccc(N5CCNCC5)nn4)nc32)CC1,5.82
5,COc1nc(Nc2ncc3c4ccncc4n([C@H]4CC[C@H](C)CC4)c3n2)ccc1N1CCC2(CCC(=O)N2)CC1,5.97
6,Cc1nccc2c3cnc(Nc4ccc(N5CCNCC5)cn4)nc3n(C3CCCC3)c12,5.65

# Reference: ChEMBL document CHEMBL3232894, “Discovery of AMG 925, a FLT3 and CDK4 dual kinase inhibitor with preferential affinity for the activated state of FLT3” (J Med Chem, 2014)
